Data reported in ChEMBL document CHEMBL3621107, “Ring fusion strategy for synthesis and lead optimization of sulfur-substituted anthra[1,2-c][1,2,5]thiadiazole-6,11-dione derivatives as promising scaffold of antitumor agents” (Eur J Med Chem, 2015).

Columns and labels:
Type in all cases: functional
UACC-257 = experiment: Cytotoxicity against human UACC257 cells assessed as cell growth at 10 uM after 48 hrs by SRB assay relative to control; conditions: UACC-257, 48 h, read-out: Activity
In short: (§1)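 NCI-60 one-dose screen run by NCI DTP: each cell line exposed to a single 10 µM dose, and percentage growth recorded against untreated growth.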

SF-268 = experiment: Cytotoxicity against human SF268 cells assessed as cell growth at 10 uM after 48 hrs by SRB assay relative to control; conditions: SF-268, 48 h, read-out: Activity
In short: (§2)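 First-stage NCI DTP one-dose screen against the 60 human tumour cell line panel. Compounds were tested at a single 10 μM level, and results are given as growth percentage.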

CAKI-1 = experiment: Cytotoxicity against human Caki1 cells assessed as cell growth at 10 uM after 48 hrs by SRB assay relative to control; conditions: CAKI-1, 48 h, read-out: Activity
In short: (§3)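 First-stage NCI-60 screen by the NCI Developmental Therapeutics Program. Each compound was tested once at a single concentration of 10 μM against the 60-cell-line panel. Growth percentage was reported for each cell line.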

SK-MEL-5 = experiment: Cytotoxicity against human SK-MEL-5 cells assessed as cell growth at 10 uM after 48 hrs by SRB assay relative to control; conditions: SK-MEL-5, 48 h, read-out: Activity; in short: as §2
DU-145 = experiment: Cytotoxicity against human DU145 cells assessed as cell growth at 10 uM after 48 hrs by SRB assay relative to control; conditions: DU-145, 48 h, read-out: Activity; in short: as §3
RPMI-8226 = experiment: Cytotoxicity against human RPMI8226 cells assessed as cell growth at 10 uM after 48 hrs by SRB assay relative to control; conditions: RPMI-8226, 48 h, read-out: Activity; in short: as §2
HCT-116 = experiment: Cytotoxicity against human HCT116 cells assessed as cell growth at 10 uM after 48 hrs by SRB assay relative to control; conditions: HCT-116, 48 h, read-out: Activity; in short: as §3
[1] = Cytotoxicity against human Hs578T cells assessed as cell growth at 10 uM after 48 hrs by SRB assay relative to control; conditions: Hs-578T, read-out: Activity; in short: as §3
UO-31 = experiment: Cytotoxicity against human UO31 cells assessed as cell growth at 10 uM after 48 hrs by SRB assay relative to control; conditions: UO-31, 48 h, read-out: Activity; in short: as §1
MDA-MB-231 = experiment: Cytotoxicity against human MDA-MB-231 cells assessed as cell growth at 10 uM after 48 hrs by SRB assay relative to control; conditions: MDA-MB-231, 48 h, read-out: Activity; in short: as §2
SK-MEL-2 = experiment: Cytotoxicity against human SK-MEL-2 cells assessed as cell growth at 10 uM after 48 hrs by SRB assay relative to control; conditions: SK-MEL-2, 48 h, read-out: Activity; in short: as §2
NCI-H226 = experiment: Cytotoxicity against human NCI-H226 cells assessed as cell growth at 10 uM after 48 hrs by SRB assay relative to control; conditions: NCI-H226, 48 h, read-out: Activity; in short: as §2
ACHN = experiment: Cytotoxicity against human ACHN cells assessed as cell growth at 10 uM after 48 hrs by SRB assay relative to control; conditions: read-out: Activity; in short: as §3
HOP-62 = experiment: Cytotoxicity against human HOP62 cells assessed as cell growth at 10 uM after 48 hrs by SRB assay relative to control; conditions: HOP-62, 48 h, read-out: Activity; in short: as §3
NCI-H322M = experiment: Cytotoxicity against human NCI-H322M cells assessed as cell growth at 10 uM after 48 hrs by SRB assay relative to control; conditions: read-out: Activity; in short: as §2
HCT-15 = experiment: Cytotoxicity against human HCT15 cells assessed as cell growth at 10 uM after 48 hrs by SRB assay relative to control; conditions: HCT-15, 48 h, read-out: Activity; in short: as §3
OVCAR-8 = experiment: Cytotoxicity against human OVCAR8 cells assessed as cell growth at 10 uM after 48 hrs by SRB assay relative to control; conditions: OVCAR-8, 48 h, read-out: Activity; in short: as §2
SK-MEL-28 = experiment: Cytotoxicity against human SK-MEL-28 cells assessed as cell growth at 10 uM after 48 hrs by SRB assay relative to control; conditions: SK-MEL-28, 48 h, read-out: Activity; in short: as §2
KM12 = experiment: Cytotoxicity against human KM12 cells assessed as cell growth at 10 uM after 48 hrs by SRB assay relative to control; conditions: KM12, 48 h, read-out: Activity; in short: as §3
CCRF-CEM = experiment: Cytotoxicity against human CCRF-CEM cells assessed as cell growth at 10 uM after 48 hrs by SRB assay relative to control; conditions: read-out: Activity; in short: as §3
MCF7 = experiment: Cytotoxicity against human MCF7 cells assessed as cell growth at 10 uM after 48 hrs by SRB assay relative to control; conditions: MCF7, 48 h, read-out: Activity; in short: as §3
COLO 205 = experiment: Cytotoxicity against human COLO205 cells assessed as cell growth at 10 uM after 48 hrs by SRB assay relative to control; conditions: COLO 205, 48 h, read-out: Activity; in short: as §3
SF-539 = experiment: Cytotoxicity against human SF539 cells assessed as cell growth at 10 uM after 48 hrs by SRB assay relative to control; conditions: SF-539, 48 h, read-out: Activity; in short: as §2
A549 = experiment: Cytotoxicity against human A549 cells assessed as cell growth at 10 uM after 48 hrs by SRB assay relative to control; conditions: A549, 48 h, read-out: Activity; in short: as §3
NCI-H460 = experiment: Cytotoxicity against human NCI-H460 cells assessed as cell growth at 10 uM after 48 hrs by SRB assay relative to control; conditions: NCI-H460, 48 h, read-out: Activity; in short: as §2
NCI/ADR-RES = experiment: Cytotoxicity against human NCI/ADR-RES cells assessed as cell growth at 10 uM after 48 hrs by SRB assay relative to control; conditions: read-out: Activity; in short: as §2
RXF 393 = experiment: Cytotoxicity against human RXF393 cells assessed as cell growth at 10 uM after 48 hrs by SRB assay relative to control; conditions: RXF 393, 48 h, read-out: Activity; in short: as §2
OVCAR-4 = experiment: Cytotoxicity against human OVCAR4 cells assessed as cell growth at 10 uM after 48 hrs by SRB assay relative to control; conditions: OVCAR-4, 48 h, read-out: Activity; in short: as §2
IGROV-1 = experiment: Cytotoxicity against human IGROV1 cells assessed as cell growth at 10 uM after 48 hrs by SRB assay relative to control; conditions: IGROV-1, 48 h, read-out: Activity; in short: as §3
NCI-H522 = experiment: Cytotoxicity against human NCI-H522 cells assessed as cell growth at 10 uM after 48 hrs by SRB assay relative to control; conditions: NCI-H522, 48 h, read-out: Activity; in short: as §2
HOP-92 = experiment: Cytotoxicity against human HOP92 cells assessed as cell growth at 10 uM after 48 hrs by SRB assay relative to control; conditions: HOP-92, 48 h, read-out: Activity; in short: as §3

Structure (SMILES)	growth at 10 µM (UACC-257) [%]	growth at 10 µM (SF-268) [%]	growth at 10 µM (SK-MEL-5) [%]	growth at 10 µM (DU-145) [%]	growth at 10 µM (RPMI-8226) [%]	growth at 10 µM (HCT-116) [%]	growth at 10 µM [1] [%]	growth at 10 µM (UO-31) [%]	growth at 10 µM (MDA-MB-231) [%]	growth at 10 µM (SK-MEL-2) [%]	growth at 10 µM (NCI-H226) [%]	growth at 10 µM (ACHN) [%]	growth at 10 µM (HOP-62) [%]	growth at 10 µM (HCT-15) [%]	growth at 10 µM (OVCAR-8) [%]	growth at 10 µM (SK-MEL-28) [%]	growth at 10 µM (KM12) [%]	growth at 10 µM (MCF7) [%]	growth at 10 µM (COLO 205) [%]	growth at 10 µM (SF-539) [%]	other results
O=C1c2ccccc2C(=O)c2c1ccc1nsnc21	-83.1	16.3	8.52	40.8	-28	-50	7.4	-79.3	-17.3	-73.2	97.8	-94.3	-100	1.48	-10.1	15.5	98.6	-50.7	112	-47.1	growth at 10 µM (CAKI-1): 1.97%; growth at 10 µM (NCI-H322M): 126%; growth at 10 µM (CCRF-CEM): -30.8%; growth at 10 µM (A549): 104%; growth at 10 µM (NCI-H460): 77.4%; growth at 10 µM (NCI/ADR-RES): -2.53%; growth at 10 µM (RXF 393): 20.1%; growth at 10 µM (OVCAR-4): -94.4%; growth at 10 µM (IGROV-1): -88.3%
O=C1c2ccccc2C(=O)c2c1cc(Sc1cc(Cl)ccc1Cl)c1nsnc21	119	83	109	102	77.2	81.9	72.5	91.5	82.4	101	112	88.5	63.2	92.8	85.1	123	101	85.2	110	88.7	growth at 10 µM (NCI-H522): 91.3%; growth at 10 µM (CAKI-1): 108%; growth at 10 µM (HOP-92): 65.1%; growth at 10 µM (A549): 103%; growth at 10 µM (NCI-H460): 101%; growth at 10 µM (NCI/ADR-RES): 83.1%; growth at 10 µM (RXF 393): 91.5%; growth at 10 µM (IGROV-1): 78.1%
O=C1c2ccccc2C(=O)c2c1cc(Sc1ccccc1Br)c1nsnc21	4.75	-5.11	46.3	50.6	9.4	16.6	54.2	56.1	16.9	35	92.1	25.5	4.88	39.7	2.47	64.7	57.9	-6.39	97.4	-5.66	growth at 10 µM (NCI-H522): 30.8%; growth at 10 µM (CAKI-1): 29.7%; growth at 10 µM (HOP-92): 37.6%; growth at 10 µM (A549): 95.4%; growth at 10 µM (NCI-H460): 58.2%; growth at 10 µM (NCI/ADR-RES): -29.9%; growth at 10 µM (RXF 393): -8.53%; growth at 10 µM (IGROV-1): 27.9%
O=C1c2ccccc2C(=O)c2c1cc(SCc1ccc(Cl)cc1)c1nsnc21	78.7	107	89.6	115	86.8	115	88.6	68.5	95.2	110	82.1	94.3	89.2	97.9	94.2	95.3	105	83	99.9	98	growth at 10 µM (NCI-H522): 82.6%; growth at 10 µM (NCI-H322M): 94.1%; growth at 10 µM (A549): 101%; growth at 10 µM (NCI-H460): 105%; growth at 10 µM (NCI/ADR-RES): 95.7%; growth at 10 µM (RXF 393): 105%; growth at 10 µM (OVCAR-4): 84.2%; growth at 10 µM (IGROV-1): 84.2%
Cc1ccccc1Sc1cc2c(c3nsnc13)C(=O)c1ccccc1C2=O	87.3	74.7	87.5	102	48.6	92.2	83.7	62.1	60.7	73.3	95.7	89.8	59.5	38.6	76.3	106	103	66.1	99.2	78	growth at 10 µM (NCI-H522): 74.8%; growth at 10 µM (CAKI-1): 81.5%; growth at 10 µM (HOP-92): 89.9%; growth at 10 µM (A549): 105%; growth at 10 µM (NCI-H460): 88.9%; growth at 10 µM (NCI/ADR-RES): 59.5%; growth at 10 µM (RXF 393): 95.9%; growth at 10 µM (IGROV-1): 80.1%
Cc1cccc(C)c1Sc1cc2c(c3nsnc13)C(=O)c1ccccc1C2=O	86.6	79.5	70.2	106	55.6	65	82.4	66.7	30.6	67.5	78.3	83.2	90	47.5	59	89.3	96	68.6	98.8	84.5	growth at 10 µM (NCI-H522): 61.4%; growth at 10 µM (CAKI-1): 61%; growth at 10 µM (NCI-H322M): 83.8%; growth at 10 µM (CCRF-CEM): 34.8%; growth at 10 µM (A549): 90.2%; growth at 10 µM (NCI-H460): 87.4%; growth at 10 µM (NCI/ADR-RES): 59.7%; growth at 10 µM (RXF 393): 76.2%; growth at 10 µM (OVCAR-4): 4%; growth at 10 µM (IGROV-1): 66.4%
CC(C)Sc1cc2c(c3nsnc13)C(=O)c1ccccc1C2=O	-91.7	7.06	-99.2	6.66	-38	-36.7	-9.16	-28.4	-35.9	-55.6	10.2	0.8	13.2	15.3	-22.6	-8.32	19.3	-68.8	102	-47	growth at 10 µM (NCI-H522): -59.5%; growth at 10 µM (CAKI-1): -5.68%; growth at 10 µM (NCI-H322M): -0.8%; growth at 10 µM (CCRF-CEM): -45%; growth at 10 µM (A549): -8.14%; growth at 10 µM (NCI-H460): 4.92%; growth at 10 µM (NCI/ADR-RES): -24.9%; growth at 10 µM (RXF 393): 13.6%; growth at 10 µM (OVCAR-4): -100%; growth at 10 µM (IGROV-1): -32.9%
